Experiments:
Mus musculus [1] = assay: Antiinflammatory activity in mouse model of xylene-induced ear swelling assessed as inhibition of swelling by measuring weight of the ear at 100 mg/kg, ig pretreated for 90 mins followed by xylene challenge and measured after 30 mins relative to control; type: functional; conditions: po, 2 h, time 120 min
Outline: (§1)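 Xylene ear swelling in mice. Test compounds 100 mg/kg i.g., naproxen 150 mg/kg i.g., all suspended in 0.5% CMC-Na; vehicle group got CMC-Na alone. 90 min after dosing, 25 ul xylene applied to both surfaces of right ear; left ear unstimulated. Killed 30 min later; 8 mm punches from both ears weighed; swelling taken against left ear weight.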

Mus musculus [2] = assay: Analgesic activity in mouse model of acetic-acid-induced writhing assessed as inhibition of writhing numbers at 70 mg/kg, po pretreated with compound followed by acetic acid challenge and measured after 30 mins relative to control; type: functional; conditions: 0.5 h
Outline: (§2)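 Acetic acid writhing in mice. Oral dosing (70 mg/kg test compounds or limonin; 200 mg/kg aspirin); vehicle controls got 0.5% CMC-Na. 30 min later 0.6% acetic acid, 10 ml/kg i.p. Each animal held in its own box and observed for 15 min; writhing and stretching counted; result as percent change from vehicle writhing controls.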

Mus musculus [3] = assay: Analgesic activity in mouse model of acetic-acid-induced writhing assessed as inhibition of writhing numbers at 200 mg/kg, po pretreated with compound followed by acetic acid challenge and measured after 30 mins relative to control; type: functional; conditions: 0.5 h; outline: as §2
Mus musculus [4] = assay: Antiinflammatory activity in ICR mouse model of carrageenan-induced paw edema assessed as paw edema inhibition rate at 50 mg/kg, po pretreated with compound followed by carrageenan challenge and measured after 1 hr post-treatment by dial thickness gage; type: functional
Outline: (§3)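 ICR male mice, 8 per group, randomized, acclimated at least one week, 12 h light/dark, 22 ± 1 °C. Dosed intragastrically at 25, 50 or 100 mg/kg; indomethacin 22 mg/kg i.g. as reference; olive oil as vehicle. 30 min later, 1% fresh carrageenan in saline injected subplantar into right hind paw. Paw thickness read by dial gauge before injection and at 1, 2, 3 and 4 h; percent increase over pre-injection value.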

Mus musculus [5] = assay: Antiinflammatory activity in ICR mouse model of carrageenan-induced paw edema assessed as paw edema inhibition rate at 50 mg/kg, po pretreated with compound followed by carrageenan challenge and measured after 3 hrs post-treatment by dial thickness gage; type: functional; outline: as §3
Mus musculus [6] = assay: Antiinflammatory activity in ICR mouse model of carrageenan-induced paw edema assessed as paw edema inhibition rate at 50 mg/kg, po pretreated with compound followed by carrageenan challenge and measured after 2 hrs post-treatment by dial thickness gage; type: functional; outline: as §3
Mus musculus [7] = assay: Antiinflammatory activity in ICR mouse model of carrageenan-induced paw edema assessed as paw edema inhibition rate at 22 mg/kg, po pretreated with compound followed by carrageenan challenge and measured after 2 hrs post-treatment by dial thickness gage; type: functional; outline: as §3
Mus musculus [8] = assay: Antiinflammatory activity in ICR mouse model of carrageenan-induced paw edema assessed as paw edema inhibition rate at 22 mg/kg, po pretreated with compound followed by carrageenan challenge and measured after 1 hr post-treatment by dial thickness gage; type: functional; outline: as §3
Mus musculus [9] = assay: Antiinflammatory activity in ICR mouse model of carrageenan-induced paw edema assessed as paw edema inhibition rate at 22 mg/kg, po pretreated with compound followed by carrageenan challenge and measured after 4 hrs post-treatment by dial thickness gage; type: functional; outline: as §3
Mus musculus [10] = assay: Antiinflammatory activity in ICR mouse model of carrageenan-induced paw edema assessed as paw edema inhibition rate at 22 mg/kg, po pretreated with compound followed by carrageenan challenge and measured after 3 hrs post-treatment by dial thickness gage; type: functional; outline: as §3
Mus musculus [11] = organism: Mus musculus; assay: animal or person; conditions: po, 2 h, read-out: INH
Mus musculus [12] = assay: Antiinflammatory activity in ICR mouse model of carrageenan-induced paw edema assessed as paw edema inhibition rate at 100 mg/kg, po pretreated with compound followed by carrageenan challenge and measured after 3 hrs post-treatment by dial thickness gage; type: functional; outline: as §3
Mus musculus [13] = assay: Antiinflammatory activity in ICR mouse model of carrageenan-induced paw edema assessed as paw edema inhibition rate at 25 mg/kg, po pretreated with compound followed by carrageenan challenge and measured after 1 hr post-treatment by dial thickness gage; type: functional; outline: as §3
Mus musculus [14] = assay: Antiinflammatory activity in ICR mouse model of carrageenan-induced paw edema assessed as paw edema inhibition rate at 50 mg/kg, ig pretreated with compound followed by carrageenan challenge and measured after 4 hrs post-treatment by dial thickness gage; type: functional; conditions: po; outline: as §3
Mus musculus [15] = assay: Antiinflammatory activity in ICR mouse model of carrageenan-induced paw edema assessed as paw edema inhibition rate at 100 mg/kg, po pretreated with compound followed by carrageenan challenge and measured after 1 hr post-treatment by dial thickness gage; type: functional; outline: as §3
Mus musculus [16] = assay: Antiinflammatory activity in po dosed ICR mouse model of carrageenan-induced paw edema assessed as paw edema inhibition rate pretreated with compound followed by carrageenan challenge and measured after 4 hrs post-treatment by dial thickness gage; type: functional, organism-based; conditions: dose mg/kg 25-100, time 4.0 hrs; outline: as §3
Mus musculus [17] = assay: Antiinflammatory activity in ICR mouse model of carrageenan-induced paw edema assessed as paw edema inhibition rate at 100 mg/kg, po pretreated with compound followed by carrageenan challenge and measured after 2 hrs post-treatment by dial thickness gage; type: functional; outline: as §3
Mus musculus [18] = assay: Antiinflammatory activity in ICR mouse model of carrageenan-induced paw edema assessed as paw edema inhibition rate at 100 mg/kg, po pretreated with compound followed by carrageenan challenge and measured after 4 hrs post-treatment by dial thickness gage; type: functional; outline: as §3
Mus musculus [19] = assay: Antiinflammatory activity in ICR mouse model of carrageenan-induced paw edema assessed as paw edema inhibition rate at 25 mg/kg, po pretreated with compound followed by carrageenan challenge and measured after 3 hrs post-treatment by dial thickness gage; type: functional; outline: as §3
Mus musculus [20] = assay: Antiinflammatory activity in ICR mouse model of carrageenan-induced paw edema assessed as paw edema inhibition rate at 25 mg/kg, po pretreated with compound followed by carrageenan challenge and measured after 2 hrs post-treatment by dial thickness gage; type: functional; outline: as §3
Mus musculus [21] = assay: Antiinflammatory activity in ICR mouse model of carrageenan-induced paw edema assessed as paw edema inhibition rate at 25 mg/kg, po pretreated with compound followed by carrageenan challenge and measured after 4 hrs post-treatment by dial thickness gage; type: functional; conditions: 2 h, dose mg/kg 25-100; outline: as §3
Mus musculus [22] = assay: Antiinflammatory activity in mouse model of xylene-induced ear swelling assessed as inhibition of swelling by measuring weight of the ear at 100 mg/kg, ig pretreated for 90 mins followed by xylene challenge and measured after 30 mins relative to deoxy-limonin; type: functional; conditions: time 120 min, 2 h; outline: as §1

CC1(C)OC(CCNCCc2ccc(F)cc2)C2(CO)[C@H]3CC[C@@]4(C)[C@H](c5ccoc5)OC(=O)[C@H]5O[C@]54[C@]3(C)C(=O)C[C@@H]12 (stereo partly drawn)
inhibition in vivo at 100 mg/kg (Mus musculus [1]): 16.1% | inhibition in vivo at 70 mg/kg (Mus musculus [2]): 55.8%

COc1ccc(CCNCCC2OC(C)(C)[C@@H]3CC(=O)[C@]4(C)[C@H](CC[C@@]5(C)[C@H](c6ccoc6)OC(=O)[C@H]6O[C@]654)C23CO)cc1OC (stereo partly drawn)
inhibition in vivo at 100 mg/kg (Mus musculus [1]): 26.7% | inhibition in vivo at 70 mg/kg (Mus musculus [2]): 11.2%

CC(=O)Oc1ccccc1C(=O)O [ASPIRIN]
inhibition in vivo at 200 mg/kg (Mus musculus [3]): 51.5%

CC1(C)OC(CCNCc2ccc(F)cc2)C2(CO)[C@H]3CC[C@@]4(C)[C@H](c5ccoc5)OC(=O)[C@H]5O[C@]54[C@]3(C)C(=O)C[C@@H]12 (stereo partly drawn)
inhibition in vivo at 100 mg/kg (Mus musculus [1]): 27.4% | inhibition in vivo at 70 mg/kg (Mus musculus [2]): 63.8%

CC1(C)OC2CCN(Cc3ccc(F)cc3)CC23[C@H]2CC[C@]4(C)C(=CC(=O)O[C@H]4c4ccoc4)[C@]2(C)C(=O)C[C@@H]13 (stereo partly drawn)
inhibition in vivo at 100 mg/kg (Mus musculus [1]): 28% | inhibition in vivo at 70 mg/kg (Mus musculus [2]): 40.3%

CC1(C)O[C@H]2CC(=O)OC[C@@]23[C@H]1CC(=O)[C@@]1(C)C2=CC(=O)O[C@@H](c4ccoc4)[C@]2(C)CC[C@@H]13
inhibition in vivo at 100 mg/kg (Mus musculus [1]): 11.2% | inhibition in vivo at 70 mg/kg (Mus musculus [2]): 22.6%

COc1cccc(CCNCCC2OC(C)(C)[C@@H]3CC(=O)[C@]4(C)[C@H](CC[C@@]5(C)[C@H](c6ccoc6)OC(=O)[C@H]6O[C@]654)C23CO)c1 (stereo partly drawn)
inhibition in vivo at 100 mg/kg (Mus musculus [1]): 17% | inhibition in vivo at 70 mg/kg (Mus musculus [2]): 58.7%

COc1ccc(CN2CCC3OC(C)(C)[C@@H]4CC(=O)[C@@]5(C)C6=CC(=O)O[C@@H](c7ccoc7)[C@]6(C)CC[C@@H]5C34C2)cc1 (stereo partly drawn)
inhibition in vivo at 100 mg/kg (Mus musculus [1]): 32.5% | inhibition in vivo at 70 mg/kg (Mus musculus [2]): 40%

CC1(C)O[C@H]2CC(=O)OC[C@]23[C@H]2CC[C@@]4(C)[C@H](c5ccoc5)OC(=O)[C@H]5O[C@]54[C@]2(C)C(=O)C[C@@H]13 [LIMONIN]
inhibition in vivo at 50 mg/kg (Mus musculus [4]): 57.3% | inhibition in vivo at 100 mg/kg (Mus musculus [1]): 14.4% | inhibition in vivo at 70 mg/kg (Mus musculus [2]): 44.2% | inhibition in vivo at 50 mg/kg (Mus musculus [5]): 26.3% | inhibition in vivo at 50 mg/kg (Mus musculus [6]): 22%

COc1ccc2c(c1)c(CC(=O)O)c(C)n2C(=O)c1ccc(Cl)cc1 [INDOMETHACIN]
inhibition in vivo at 22 mg/kg (Mus musculus [7]): 60% | inhibition in vivo at 22 mg/kg (Mus musculus [8]): 47.5% | inhibition in vivo at 22 mg/kg (Mus musculus [9]): 64.8% | inhibition in vivo at 22 mg/kg (Mus musculus [10]): 64.9%

COc1ccc2cc([C@H](C)C(=O)O)ccc2c1 [NAPROXEN]
inhibition in vivo at 150 mg/kg (Mus musculus [11]): 25%

CC1(C)OC(CCNCc2ccc(F)cc2)C2(CO)[C@H]3CC[C@]4(C)C(=CC(=O)O[C@H]4c4ccoc4)[C@]3(C)C(=O)C[C@@H]12 (stereo partly drawn)
inhibition in vivo at 100 mg/kg (Mus musculus [1]): 29.5% | inhibition in vivo at 70 mg/kg (Mus musculus [2]): 37%

COc1ccc(CCNCCC2OC(C)(C)[C@@H]3CC(=O)[C@@]4(C)C5=CC(=O)O[C@@H](c6ccoc6)[C@]5(C)CC[C@@H]4C23CO)cc1OC (stereo partly drawn)
inhibition in vivo at 100 mg/kg (Mus musculus [1]): 37.9% | inhibition in vivo at 70 mg/kg (Mus musculus [2]): 52.6%

COc1ccc(CNCCC2OC(C)(C)[C@@H]3CC(=O)[C@]4(C)[C@H](CC[C@@]5(C)[C@H](c6ccoc6)OC(=O)[C@H]6O[C@]654)C23CO)cc1 (stereo partly drawn)
inhibition in vivo at 50 mg/kg (Mus musculus [4]): 44.6% | inhibition in vivo at 100 mg/kg (Mus musculus [1]): 27.3% | inhibition in vivo at 100 mg/kg (Mus musculus [12]): 41.4% | inhibition in vivo at 25 mg/kg (Mus musculus [13]): 43.4% | inhibition in vivo at 50 mg/kg (Mus musculus [14]): 15.6% | inhibition in vivo at 100 mg/kg (Mus musculus [15]): 54.5% | inhibition in vivo at 70 mg/kg (Mus musculus [2]): 81.5% | inhibition (Mus musculus [16]): Dose-dependent effect | inhibition in vivo at 100 mg/kg (Mus musculus [17]): 62% | inhibition in vivo at 100 mg/kg (Mus musculus [18]): 32% | inhibition in vivo at 25 mg/kg (Mus musculus [19]): 9.77% | inhibition in vivo at 25 mg/kg (Mus musculus [20]): 24.6% | inhibition in vivo at 50 mg/kg (Mus musculus [5]): 17.5% | inhibition in vivo at 25 mg/kg (Mus musculus [21]): 5.75% | inhibition in vivo at 50 mg/kg (Mus musculus [6]): 33.3%

CC1(C)OC(CCNCCc2ccc(F)cc2)C2(CO)[C@H]3CC[C@]4(C)C(=CC(=O)O[C@H]4c4ccoc4)[C@]3(C)C(=O)C[C@@H]12 (stereo partly drawn)
inhibition in vivo at 100 mg/kg (Mus musculus [1]): 30% | inhibition in vivo at 70 mg/kg (Mus musculus [2]): 30.1%

COc1cccc(CCNCCC2OC(C)(C)[C@@H]3CC(=O)[C@@]4(C)C5=CC(=O)O[C@@H](c6ccoc6)[C@]5(C)CC[C@@H]4C23CO)c1 (stereo partly drawn)
inhibition in vivo at 50 mg/kg (Mus musculus [4]): 55.6% | inhibition in vivo at 100 mg/kg (Mus musculus [1]): 51.5% | inhibition in vivo at 100 mg/kg (Mus musculus [12]): 35.3% | inhibition in vivo at 25 mg/kg (Mus musculus [13]): 51.5% | inhibition in vivo at 100 mg/kg (Mus musculus [15]): 59.8% | inhibition in vivo at 70 mg/kg (Mus musculus [2]): 52.6% | inhibition (Mus musculus [16]): Dose-dependent effect | inhibition in vivo at 100 mg/kg (Mus musculus [17]): 65.3% | inhibition in vivo at 100 mg/kg (Mus musculus [18]): 27.5% | inhibition in vivo at 25 mg/kg (Mus musculus [19]): 12% | inhibition in vivo at 25 mg/kg (Mus musculus [20]): 17.6% | inhibition in vivo at 50 mg/kg (Mus musculus [5]): 24.1% | inhibition in vivo at 25 mg/kg (Mus musculus [21]): 5.43% | fold change (FC) (Mus musculus [22]): 5 | inhibition in vivo at 50 mg/kg (Mus musculus [6]): 27.3%

COc1ccc(CNCCC2OC(C)(C)[C@@H]3CC(=O)[C@@]4(C)C5=CC(=O)O[C@@H](c6ccoc6)[C@]5(C)CC[C@@H]4C23CO)cc1 (stereo partly drawn)
inhibition in vivo at 100 mg/kg (Mus musculus [1]): 24.8% | inhibition in vivo at 70 mg/kg (Mus musculus [2]): 29.7%

— ChEMBL document CHEMBL4699426, “A practical synthesis of amino limonin/deoxylimonin derivatives as effective mitigators against inflammation and nociception” (2020)
